Experimental data gathered from unrelated publications.
Protocols differ between the studies behind these lines.
Target: Serine/threonine-protein kinase 16 (STK16, Homo sapiens, UniProt O75716)

SMILES | test | setting | quantity | value
COc1cc(Nc2ncc(F)c(Nc3ccc4c(n3)NC(=O)C(C)(C)O4)n2)cc(OC)c1OC | binding, competition with immobilised ligand | 10 µM | inhibition | 100%
O=c1[nH]c2ccccc2n1C1CCN(Cc2ccc(-c3[nH]c4cc5ncnc5cc4nc3-c3ccccc3)cc2)CC1 | cell-free assay | 0.5 µM | remaining signal | 99.5%
Nc1ncc(-c2nc(N3CCOCC3)nc(N3CCOCC3)n2)c(C(F)F)n1 | binding, competition with immobilised ligand | 10 µM | remaining binding | 56%
Cn1cc(-c2cccc(N3CCc4c(sc5c4CC(C)(C)C5)C3=O)c2CO)cc(Nc2ccncn2)c1=O | enzyme activity, inhibitor | 1 µM | inhibition | -3%
COc1ncccc1-c1cnn2ccc(N3CCN(C(=O)OC(C)C)CC3)nc12 | binding, competition with immobilised ligand | 1 µM | remaining binding | 55%
Cc1nn(C)cc1-c1nc2c(N3CCN(Cc4ccc(Cl)cc4)CC3)c(Cl)cnc2[nH]1 | binding, competition with immobilised ligand | 1 µM | remaining binding | 18%
CC(C)(C)c1cc(C=C(C#N)C#N)cc(Br)c1O | enzyme activity, inhibitor | 0.5 µM | remaining activity | 99.2%
Cn1cc(-c2cc(F)cc(N3CCn4c(cc5c4CCCC5)C3=O)c2CO)cc(Nc2ccc(N3CCN(C4COC4)CC3)cn2)c1=O | enzyme activity, inhibitor | 0.1 µM | inhibition | 10%
Cn1cncc1[C@@](O)(COc1ccc(C#N)cc1-c1ccc(OC(F)(F)F)cc1)c1ccc(C#N)cc1 | cell-free assay, competition with immobilised ligand | 1 µM | remaining binding | 99%
